An excerpt weighted towards active compounds, which were near 2.2% of everything screened.
697 NFkB inh: lowers PMA/ionomycin-induced NF-kB signal in 697 B cells; 697 B-cell NF-kB luciferase reporter, 16 h; inhibition, % at 4 µM; 0.33% of 330,000 active; in the data active = inhibition above about 35%
Jurkat NFkB inh: inhibitors of the PMA/ionomycin-induced NF-kB reporter in Jurkat cells; PMA/ionomycin-induced NF-kB luciferase reporter, luminescence; inhibition, % at 4 µM; 0.53% of 330,000 active; AID 435003; in the data active = inhibition above about 50%
FGF22 binding: shifts melting point of recombinant human FGF22 | recombinant FGF22 thermal shift, SYPRO orange fluorescence; percent of sucrose octasulfate shift, DMSO zero | 1.5% of 340,000 active | activity (Tm shift, normalised), % at 9.99 µM | Q9HCT0;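 active = mean Tm shift, scaled 0 neutral to 100 positive control, at about 1.3% or above, every replicate too, limit read from the data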
Target sequence (Q9HCT0 whole entry, looked up): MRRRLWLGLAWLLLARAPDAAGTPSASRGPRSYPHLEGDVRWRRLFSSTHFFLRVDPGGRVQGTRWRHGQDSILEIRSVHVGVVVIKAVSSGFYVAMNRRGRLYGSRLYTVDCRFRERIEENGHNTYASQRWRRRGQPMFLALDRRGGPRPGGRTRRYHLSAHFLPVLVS
miR-122 sensor: blocks miR-122 activity in Huh7 sensor cells. Huh7 miR-122 Renilla luciferase sensor, 48 h; neutral wells = 0, positive control = 100. activation (reporter increase), % at 12.5 µM. 0.3% of 340,000 active;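 active = mean replicate activation score at least 90 and every replicate individually at or above 90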;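 note: higher luciferase means less miR-122 activity so hits act as miR-122 inhibitors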
NR2E3 ag-1: activates human photoreceptor nuclear receptor NR2E3; Q9Y5X4; GST-NR2E3/biotin-RetCOR TR-FRET, 1536-well; inhibition of corepressor binding, % at 4.78 µM; 0.12% of 320,000 active; AID 2300;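 active = percent inhibition above the cutoff of mean plus 3 SD of all tested compounds, set per screening campaign, cut at about 20% in these data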;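 note: 0% = DMSO wells and 100% = biotin wells as full block of FRET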
Target sequence (Q9Y5X4 whole entry, looked up): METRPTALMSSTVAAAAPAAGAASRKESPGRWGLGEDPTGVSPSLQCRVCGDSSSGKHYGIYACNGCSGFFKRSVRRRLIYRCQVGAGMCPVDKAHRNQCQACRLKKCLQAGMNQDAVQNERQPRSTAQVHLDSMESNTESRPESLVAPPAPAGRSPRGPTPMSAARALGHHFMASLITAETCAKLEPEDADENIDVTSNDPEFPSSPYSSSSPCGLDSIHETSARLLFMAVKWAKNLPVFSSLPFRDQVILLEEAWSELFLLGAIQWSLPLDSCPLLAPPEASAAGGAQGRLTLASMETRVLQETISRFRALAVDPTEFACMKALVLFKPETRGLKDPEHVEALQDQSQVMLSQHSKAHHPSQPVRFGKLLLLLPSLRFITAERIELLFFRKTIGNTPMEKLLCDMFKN
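Material: NR2E3–RetCOR corepressor complex / Incubation: Compound–protein incubation for 5 h at 4 °C / Dosing: compound at 4.8 µM, single dose / Detection: time-resolved FRET / Benchmarks: high control biotin, low control 0.6% DMSO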
NR2E3 ag-2: human photoreceptor-specific nuclear receptor agonism. Q9Y5X4. CHO-S Gal4-NCOR/VP16-NR2E3 two-hybrid, luciferase. inhibition of corepressor binding, % at 3.98 µM. 0.35% of 360,000 active;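 active = inhibition above the mean of all tested compounds plus 3 SD, cut at about 70% in these data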;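 note: 0% = DMSO with NR2E3 transfected cells and 100% = cells lacking NR2E3 construct; higher means lower luciferase signal from less NR2E3 corepressor binding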
Jurkat NFkB conf: lowers PMA/ionomycin-induced NF-kB signal in Jurkat cells. shares compounds with Jurkat NFkB inh. Jurkat NF-kB luciferase, 16 h. inhibition, % at 4 µM. 27% of 2,700 active. AID 435020;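 active = inhibition reaching about 45% at 4 µM in either replicate, limit read from the data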;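 note: plate controls were PMA/ionomycin stimulated DMSO wells for no effect and unstimulated DMSO wells for full effect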
The depositor's hits bear a star; . = no result shown; [ ] = remark or other dose.

SMILES | 697 NFkB inh | Jurkat NFkB inh | FGF22 binding | miR-122 sensor | NR2E3 ag-1 | NR2E3 ag-2 | Jurkat NFkB conf
CO[C@H]1CN(C)C(=O)c2ccc(NC(=O)c3ccc(-c4ccccc4)cc3)cc2OC[C@H](C)NC[C@H]1C | . | . | 0 | . | . | . | .
C=CCn1c(SCc2cc(C(C)=O)ccc2OCC)nc2ccccc2c1=O | 7 | 58* | 0 | 32 | -2 | -38 | 36
Cc1ccc([N+](=O)[O-])cc1S(=O)(=O)N1CCN(C)CC1 | 17 | 13 | 0 | 4 | -3 | -19 | .
C[C@H]1CN([C@@H](C)CO)S(=O)(=O)c2ccc(-c3ccccc3)cc2O[C@H]1CN(C)Cc1ccccc1 | . | . | . | 29[16.7 µM] | . | . | .
Cc1noc(C)c1NC(=O)N(C)C[C@H]1OCCCC[C@H](C)Oc2ccc(NS(C)(=O)=O)cc2C(=O)N([C@H](C)CO)C[C@@H]1C | . | . | 0 | 0[16.7 µM] | . | . | .
CSc1ccccc1NC(=O)COC(=O)c1c[nH]c(=O)[nH]c1=O | -2 | 4 | 0 | 0 | -4 | -5 | .
Cc1cc(NC(=O)COc2cccc(C)c2C)no1 | 8 | -22 | 0 | 1 | 0 | 3 | .
COc1ccc2c(CC(=O)Nc3nc(C)cs3)coc2c1 | 19 | -9 | 0 | . | 1 | -38 | .
CC(C)(C)c1ccc(C(=O)NCCc2ccccc2)cc1 | -240 | -185 | 0 | 7 | 0 | -75 | -152
Cc1cccc(-c2c3c(=O)n(C)c(=O)n(C)c3cn2-c2ccccc2O)c1 | -7 | -11 | . | -3 | -1 | -5 | .
CN(C)c1ccc(N=Nc2cccc(F)c2)cc1 | -90 | -244 | 0 | -4 | 6 | -112 | -102
O=C([C@@H]1[C@@H](CO)[C@@H]2Cn3c(cccc3=O)[C@H]1N2C(=O)CC1CC1)N1CCCCC1 | . | . | 0 | . | . | . | .
COC(=O)C[C@@H]1C[C@@H]2c3cc(NC(=O)Nc4ccccc4)ccc3O[C@@H]2[C@H](CO)O1 | . | . | -1 | 3[16.7 µM] | . | . | .
Cc1ccsc1/C=C/c1ccc2ccccc2n1 | -162 | -165 | . | 2 | 1 | -153 | -105
COc1cc(OC)cc(C(=O)NCC(=O)N2CC=C(c3ccccc3)CC2)c1 | -44 | 70* | 0 | . | . | -34 | 14
O=C(C[n+]1ccc(/C=C/c2ccccc2)cc1)c1ccc2c(c1)OCCO2 | 8 | 54* | 0 | -9 | 0 | -9 | 18
O=c1[nH]c(CN2CCN(c3ccc(O)cc3)CC2)nc2scc(-c3ccc(Cl)cc3)c12 | -47 | 60* | 0 | . | -3 | -19 | 20
COc1cc(C2=NOC(C(=O)NCc3ccco3)C2)cc(OC)c1OC (stereo not given) | -9 | 66* | . | 11 | 2 | -41 | 6
COc1ccccc1S(=O)(=O)Nc1ccc2c(c1)OC[C@@H](C)NC[C@H](C)[C@H](OC)CN(C)C2=O | . | . | 0 | 6[16.7 µM] | . | . | .
Oc1ccccc1-c1cc(-c2ccccc2)no1 | -109 | -165 | . | -2 | -1 | -152 | -150
CCC(=O)/C=C1/Sc2ccc(OC)cc2N1CC | -4 | -21 | 0 | -3 | 2 | -16 | .
O=C(Nc1cnc2sccn2c1=O)c1ccc(Cl)cc1Cl | -176 | -151 | . | -3 | 0 | -60 | -48
COc1ccc(C(=O)Oc2ccc(F)cc2C(=O)/C=C/c2ccc(OC)c(OC)c2)cc1 | -7 | 5 | . | . | 0 | -15 | .
C[C@H](CO)NC(=O)c1nc[nH]c1C(=O)N[C@@H](C)c1ccccc1 | . | . | 0 | -1 | . | 0 | .
O=C(C[C@H]1C[C@@H]2c3cc(NC(=O)c4ccc5c(c4)OCO5)ccc3O[C@@H]2[C@H](CO)O1)NCCc1ccccc1 | . | . | 0 | 3[16.7 µM] | . | . | .
SMILES | 697 NFkB inh | Jurkat NFkB inh | FGF22 binding | miR-122 sensor | NR2E3 ag-1 | NR2E3 ag-2 | Jurkat NFkB conf
CCNC(=O)C[C@@H]1CC[C@H]2[C@@H](COc3ccc(NC(=O)Nc4ccc(C)cc4)cc3C(=O)N2C)O1 | . | . | 0 | -9[16.7 µM] | . | . | .
CCOC(=O)C1=Nc2cccc3c(O)ccc1c23 | . | . | 0 | . | . | . | .
CN1/C(=C\C(=O)c2ccco2)C(C)(C)c2ccccc21 | -69 | 57* | 0 | -8 | -4 | -8 | 0
CCC(=O)c1ccc(OCC(=O)O)c(OC)c1 | 3 | 7 | 0 | -3 | -1 | -16 | .
CCCC1=Nc2cc(C(=O)NCCCOCC)ccc2Sc2ccccc21 | -179 | 57* | . | 50 | -2 | 20 | 51*
CCOC(=O)c1sc(NC(=O)c2ccccc2)cc1C | -119 | -163 | . | 23 | 3 | -142 | -91
COc1ccc(-c2c(C)nc3c(-c4ccc(F)cc4)cnn3c2N)cc1 | -207 | -183 | 0 | -2 | 2 | -57 | -73
Cc1cccc(-c2cc(N3CCCN(C)CC3)n3nccc3n2)c1 | . | . | 0 | -11 | . | -16 | .
COC(=O)c1ccc(-c2ccc(OC)c([C@H]3[C@H]4C=CC[C@@H](C)[C@@H]4C(=O)N3Cc3ccccc3)c2)cc1 | 31 | -23 | 0 | 2 | -2 | -33 | .
CCC(=O)NC(=S)Nc1ccc(-c2nc3ccc(C)cc3s2)cc1 | -138 | -115 | . | -7 | 3 | -77 | .
C=C1[C@@H](O)[C@@H]2O[C@]3(CC[C@H](/C=C/[C@@H](C)[C@@H]4CC(C)=CC5(O[C@H](C[C@@](C)(O)C(=O)OC)CC[C@H]5O)O4)O3)CC[C@H]2O[C@@H]1[C@@H](O)C[C@H](C)[C@H]1OC2(CCCCO2)CC[C@H]1C (stereo not given in full) | -13 | -5 | . | . | . | . | .
COc1ccccc1NC(=O)N[C@@H]1CC[C@H](CCn2cc(-c3ccccc3)nn2)O[C@@H]1CO | . | . | 0 | . | . | . | .
COc1ccc(S(=O)(=O)N(C)C[C@H]2Oc3ccc(NC(=O)CCCCCC(=O)Nc4ccccc4N)cc3C(=O)N([C@H](C)CO)C[C@H]2C)cc1 | . | . | 0 | 4[16.7 µM] | . | . | .
CN1c2ccc(Br)cc2[C@@H]2[C@@H](CCN2C(=O)CN2CCOCC2)[C@H]1CO | . | . | . | -9[16.7 µM] | . | . | .
Cc1ccc(NC(=O)Nc2cccc(F)c2)nc1 | -99 | -96 | 0 | -1 | . | -139 | .
CCN(CC)S(=O)(=O)c1cc(NC(=O)c2cc(-c3ccccn3)nc3ccccc23)ccc1C | -15 | 9 | 0 | -16 | -2 | -1 | .
COc1ccccc1C1=NOC(COc2ccc3c(C)cc(=O)oc3c2)C1 (stereo not given) | -4 | 67* | 0 | 43 | 3 | -26 | 39
C[C@H]1CN([C@@H](C)CO)C(=O)Cc2cc(NC(=O)Cn3cnnn3)ccc2O[C@H]1CN(C)Cc1ccc(-c2ccccc2)cc1 | . | . | 0 | -2[16.7 µM] | . | . | .
CN(C)C(=O)C[C@H]1CC[C@H]2[C@H](COc3ccc(NC(=O)c4ccc(F)c(F)c4)cc3C(=O)N2C)O1 | . | . | 0 | -3[16.7 µM] | . | . | .
CN(Cc1ccccc1)C1=CC(=[N+]2CCCCC2)CC(C)(C)C1 | 12 | 69* | 0 | -27 | -1 | 27 | 66*
CC(C)Cc1cc(C(=O)Nc2cccc(O)c2)no1 | 14 | -203 | 0 | -7 | 0 | 0 | -112
NC(=O)c1ccsc1NC(=O)c1ccc(N2CCCC2=O)cc1 | -139 | -161 | 43* | . | 5 | -110 | -70
